Calls of active or inactive are those of the source. The calls are words filed in the database; no cut-off is given here.
Legend:
Carbonic anhydrase 9 = Carbonic anhydrase 9 (Homo sapiens, UniProt Q16790); experiment: Inhibition of human carbonic anhydrase 9 preincubated for 10 mins by CO2 hydration stopped-flow assay
MDA-MB-231 [1] = experiment: Potentiation of doxorubicin-induced cytotoxicity against human MDA-MB-231 cells under normoxic condition at 1 uM after 72 hrs by MTS assay; assay type: functional, cell-based
MDA-MB-231 [2] = experiment: Cytotoxicity against human MDA-MB-231 cells after 72 hrs by MTS assay; settings: MDA-MB-231, 72 h
Carbonic anhydrase 2 = Carbonic anhydrase 2 (Homo sapiens, UniProt P00918); experiment: Inhibition of human carbonic anhydrase 2 preincubated for 10 mins by CO2 hydration stopped-flow assay
Homo sapiens [3] = species on record: Homo sapiens; experiment: Selectivity ratio of Ki for human carbonic anhydrase 1 to Ki for human carbonic anhydrase 9
Summary of the method: (§1)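 Stopped-flow CO2 hydration assay using 0.2 mM phenol red read at 557 nm, in 10 mM Hepes pH 7.5 with 0.1 M Na2SO4. Substrate was CO2-saturated water at 25 °C. Enzyme and inhibitor were preincubated 10 min at room temperature, testing at least seven inhibitor concentrations, with dilutions going down to 0.01 nM. Ki came from Lineweaver-Burk plots, triplicates averaged. The ratios are hCA I or hCA II Ki divided by hCA IX Ki.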

Homo sapiens [4] = species on record: Homo sapiens; experiment: Selectivity ratio of Ki for human carbonic anhydrase 2 to Ki for human carbonic anhydrase 9; summary of the method: as §1
Carbonic anhydrase 1 = Carbonic anhydrase 1 (Homo sapiens, UniProt P00915); experiment: Inhibition of human carbonic anhydrase 1 preincubated for 10 mins by CO2 hydration stopped-flow assay
MDA-MB-231 [5] = experiment: Ratio of IC50 for human MDA-MB-231 cells under hypoxic condition to IC50 for human MDA-MB-231 cells under normoxic condition; assay type: functional
MDA-MB-231 [6] = experiment: Potentiation of doxorubicin-induced cytotoxicity against human MDA-MB-231 cells under hypoxic condition at 1 uM after 72 hrs by MTS assay; assay type: functional, cell-based
Summary of the method: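 MDA-MB-231 cells (2×10^3 per well) were seeded in DMEM with 10% FCS, buffered with 22.3 mM bicarbonate, and moved to hypoxia (1% O2, 5% CO2, N2 balance). Cells were then held 72 h at 37 °C under hypoxia. Read-out was MTS, 1 h, A492. IC50 is the doxorubicin concentration giving 50% absorbance reduction. Data come from three independent experiments, six wells each.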

Carbonic anhydrase 1, sequence (P00915 whole entry): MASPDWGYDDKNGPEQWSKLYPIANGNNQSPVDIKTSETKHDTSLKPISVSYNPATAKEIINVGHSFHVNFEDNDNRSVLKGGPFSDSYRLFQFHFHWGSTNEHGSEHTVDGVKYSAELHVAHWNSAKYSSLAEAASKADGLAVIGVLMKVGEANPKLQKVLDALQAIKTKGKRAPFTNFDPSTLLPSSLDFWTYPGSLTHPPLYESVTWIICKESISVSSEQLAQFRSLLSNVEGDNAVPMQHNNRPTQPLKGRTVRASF

SMILES: NS(=O)(=O)c1ccc(-n2nc(CO)cc2-c2ccccc2)cc1
- Ki (Carbonic anhydrase 9): 27 nM

SMILES: COc1ccccc1-c1cc(CO)nn1-c1ccc(S(N)(=O)=O)cc1
- Ki (Carbonic anhydrase 9): 32 nM

SMILES: COc1ccc2cc(-c3cc(CO)nn3-c3ccc(S(N)(=O)=O)cc3)ccc2c1
- Activity (MDA-MB-231 [1]): inactive
- IC50 (MDA-MB-231 [2]): > 50 µM
- Ki (Carbonic anhydrase 9): 19 nM

SMILES: COc1ccc2cc(-c3cc(CO)nn3-c3ccc(S(N)(=O)=O)cc3)ccc2c1Br
- Ki (Carbonic anhydrase 9): 30 nM

SMILES: NS(=O)(=O)c1ccc(-n2cc(CO)c(-c3ccccc3)n2)cc1
- Ki (Carbonic anhydrase 9): 66 nM

SMILES: NS(=O)(=O)c1ccc(-n2nc(-c3ccc4ccccc4c3)cc2CO)cc1
- Ki (Carbonic anhydrase 9): 21 nM

SMILES: COc1cccc(-c2cc(CO)nn2-c2ccc(S(N)(=O)=O)cc2)c1
- Ki (Carbonic anhydrase 9): 26 nM

SMILES: Cc1ccc(-c2cc(CO)nn2-c2ccc(S(N)(=O)=O)cc2)cc1
- Ki (Carbonic anhydrase 2): 176 nM
- Ratio Ki (Homo sapiens [3]): 69
- Ratio Ki (Homo sapiens [4]): 8
- Ki (Carbonic anhydrase 1): 1510 nM

SMILES: NS(=O)(=O)c1ccc(-n2nc(CO)cc2-c2cccnc2)cc1
- Ki (Carbonic anhydrase 9): 13 nM

SMILES: NS(=O)(=O)c1ccc(-n2nc(-c3ccccc3)cc2CO)cc1
- Ki (Carbonic anhydrase 9): 157 nM

SMILES: NS(=O)(=O)c1ccc(-n2nc(CO)cc2-c2ccc(-c3ccccc3)cc2)cc1
- Ki (Carbonic anhydrase 9): 27 nM

SMILES: NS(=O)(=O)c1ccc(-n2nc(CCO)cc2-c2ccccc2)cc1
- Ki (Carbonic anhydrase 9): 23 nM

SMILES: COc1ccc2cc(-c3nn(-c4ccc(S(N)(=O)=O)cc4)cc3CO)ccc2c1
- Ki (Carbonic anhydrase 9): 48 nM

SMILES: COc1ccc2cc(-c3cc(CO)nn3-c3cccc(S(N)(=O)=O)c3)ccc2c1
- Ki (Carbonic anhydrase 9): 29 nM

SMILES: COc1cccc2c1C(=O)c1c(O)c3c(c(O)c1C2=O)C[C@@](O)(C(=O)CO)C[C@@H]3O[C@H]1C[C@H](N)[C@H](O)[C@H](C)O1 [DOXORUBICIN]
- Ratio IC50 (MDA-MB-231 [5]): 3

SMILES: N#Cc1ccc(-c2cc(CO)nn2-c2ccc(S(N)(=O)=O)cc2)cc1
- Ki (Carbonic anhydrase 9): 27 nM

SMILES: NS(=O)(=O)c1cccc(-n2nc(CO)cc2-c2ccc3ccccc3c2)c1
- Activity (MDA-MB-231 [1]): inactive
- IC50 (MDA-MB-231 [2]): > 50 µM
- Ki (Carbonic anhydrase 9): 19 nM
- Activity (MDA-MB-231 [6]): Active

SMILES: NS(=O)(=O)c1ccc(-n2cc(CO)c(-c3ccc4ccccc4c3)n2)cc1
- Ki (Carbonic anhydrase 9): 49 nM

SMILES: NS(=O)(=O)c1ccc(-n2nc(CO)cc2-c2ccc3c(ccc4ccccc43)c2)cc1
- Ki (Carbonic anhydrase 2): > 10000 nM
- Ratio Ki (Homo sapiens [3]): > 5
- Ratio Ki (Homo sapiens [4]): > 5
- Ki (Carbonic anhydrase 1): > 10000 nM
- Ki (Carbonic anhydrase 9): 1860 nM

SMILES: NS(=O)(=O)c1ccc(-n2nc(CO)cc2-c2cccc3ccccc23)cc1
- Ki (Carbonic anhydrase 9): 254 nM

SMILES: NS(=O)(=O)c1ccc(-n2nc(CO)cc2-c2ccc(Br)cc2)cc1
- Activity (MDA-MB-231 [1]): inactive
- IC50 (MDA-MB-231 [2]): > 50 µM
- Ki (Carbonic anhydrase 9): 15 nM
- Activity (MDA-MB-231 [6]): Active

SMILES: NS(=O)(=O)c1ccc(-n2nc(CO)cc2-c2ccc3ccccc3c2)cc1
- Ki (Carbonic anhydrase 9): 17 nM

SMILES: NS(=O)(=O)c1cccc(-n2nc(CO)cc2-c2ccccc2)c1
- Ki (Carbonic anhydrase 9): 31 nM
